In data set [1] the target is SSTR3 (Homo sapiens, UniProt P32745). The data set is described as follows: PathHunter β-Arrestin GPCR assay, antagonist mode. In kind it is cell-based. The following applies: dose-response starting at 20 μM, duplicate.
Data set [2] concerns the target KLK7 (substrates desmoglein-2 and E-cadherin) (Homo sapiens, UniProt P49862). Nature of the data set: Cleavage of KLK7 downstream substrates, biochemical assay. The following applies: 10 μM.
Data set [3] concerns MDA-MB-468 breast cancer cells. Nature of the data set: Dsg-2 shedding in MDA-MB-468 cells. In kind it is cell-based.
The test system of data set [4] is MDA-MB-468 breast cancer cells. The data set is described as follows: Transwell migration assay, MDA-MB-468 cells. Conditions: 48 h. In kind it is cell-based. Put shortly: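 5000 MDA-MB-468 cells in DMEM with 10% FBS were treated with graded test compound or solvent control. They were seeded into 8 μm pore PET transwell inserts, with the same compound concentration in complete medium on the other side. After 48 h at 37 °C, 5% CO2, non-migrated cells were swabbed off, and migrated cells were crystal violet-stained and counted microscopically. Triplicate.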

In data set [5] the target is Kallikrein 7 (KLK7) (Homo sapiens, UniProt P49862). The data set is described as follows: Protease inhibition assay, fluorescent peptide substrate. In kind it is biochemical.
The target of data set [6] is T1, CCR10 (Homo sapiens, UniProt P46092).
T1 sequence (P46092 1-362): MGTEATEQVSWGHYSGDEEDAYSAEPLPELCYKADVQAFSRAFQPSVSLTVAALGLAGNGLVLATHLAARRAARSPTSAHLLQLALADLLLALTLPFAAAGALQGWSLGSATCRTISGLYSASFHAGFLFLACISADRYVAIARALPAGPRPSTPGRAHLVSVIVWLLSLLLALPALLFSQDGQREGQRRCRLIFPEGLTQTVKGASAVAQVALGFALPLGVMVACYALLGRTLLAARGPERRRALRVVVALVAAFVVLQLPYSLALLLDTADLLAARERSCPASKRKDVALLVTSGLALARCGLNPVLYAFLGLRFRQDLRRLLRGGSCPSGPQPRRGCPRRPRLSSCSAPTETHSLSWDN
The data set is described as follows: PathHunter β-Arrestin GPCR assay, antagonist mode. Conditions: dose-response starting at 20 μM, duplicate. In kind it is cell-based.

In data set [7] the test system is MDA-MB-231 breast cancer cells. The data set is described as follows: MTT cell viability assay in MDA-MB-231 cells. In kind it is cell-based. Conditions: MDA-MB-231, 48 h; for cytotoxicity: MTT, up to 100 μM. Put shortly:
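MDA-MB-231 cells kept in DMEM with 10% FBS were seeded at 10,000 cells/well. After 24 h they were exposed to graded test compound or DMSO solvent control for 48 h. Viability was measured by MTT.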
In general terms: Tetrazolium dyes change colour on reduction, which living cells bring about.

In data set [8] the test system is CXCR7, CCR10, OXTR, SSTR3, and TACR2. The data set is described as follows: GPCR secondary screen, dose-response against the five hits. In kind it is cell-based. The following applies: up to 20 μM. Put shortly: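 Secondary β-arrestin (PathHunter) screen on the five receptors, run in agonist and antagonist modes. Dosing was 10 points by 3-fold serial dilution from 20 μM, in duplicate, with 1% vehicle. Chemiluminescent β-galactosidase read after 1 h detection at RT.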

Data set [9] has as its target plasma kallikrein. The following applies: read-out: Ki plasma kallikrein; cited from earlier work.
For data set [10], the system named is MDA-MB-231 cells. Nature of the data set: Transwell migration assay, MDA-MB-231 cells. The following applies: 10 μM, 48 h. In kind it is cell-based. A digest of the protocol: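 Transwell inserts with 8 μm pore PET membrane; MDA-MB-231 cells were exposed to test compound or solvent control. After incubation, non-migrated cells were wiped off, and migrated cells were crystal violet-stained and counted under a microscope.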

Data set [11] deals with panel of 241 GPCR targets. Nature of the data set: GPCR profiling, gpcrMAX and orphanMAX panels. Conditions: 10 μM; hit = > 50% activity or inhibition. In kind it is cell-based. A digest of the protocol: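 PathHunter β-arrestin enzyme fragment complementation in HEK293, CHO or U2OS lines stably expressing ProLink-tagged GPCR and EA-tagged β-arrestin. Test compound was 10 μM, one also at 20 μM; vehicle 1% final. Agonist mode: 90 or 180 min at 37 °C or RT. Chemiluminescence read after 1 h detection reagent. % activity/inhibition taken versus vehicle and control ligand.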

For data set [12], the target named is T2, OXTR (Homo sapiens, UniProt P30559).
T2 sequence (P30559 1-389): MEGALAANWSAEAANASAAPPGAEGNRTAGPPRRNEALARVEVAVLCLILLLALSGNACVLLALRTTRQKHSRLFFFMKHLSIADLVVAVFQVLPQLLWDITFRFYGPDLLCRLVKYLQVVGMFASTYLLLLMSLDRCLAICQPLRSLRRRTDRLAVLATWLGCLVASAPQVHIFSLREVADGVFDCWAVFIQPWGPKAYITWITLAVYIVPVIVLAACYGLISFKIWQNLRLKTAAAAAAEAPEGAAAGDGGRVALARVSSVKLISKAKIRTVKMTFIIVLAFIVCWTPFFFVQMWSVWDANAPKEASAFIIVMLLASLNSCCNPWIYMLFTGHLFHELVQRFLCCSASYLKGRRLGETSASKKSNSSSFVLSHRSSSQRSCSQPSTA
Nature of the data set: PathHunter β-Arrestin GPCR assay, antagonist mode. In kind it is cell-based. Conditions: dose-response starting at 20 μM, duplicate.

The subject of data set [13] is MDA-MB-231 cells. Nature of the data set: CCL27-induced proliferation of MDA-MB-231 cells. In kind it is cell-based. Conditions: serum deprived conditions, 48 h. A digest of the protocol:
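MDA-MB-231 cells (10,000/well) were seeded in serum-free DMEM for 24 h. For the CCL27 response, cells got graded CCL27 for 48 h. For inhibition, cells were pretreated with test compound for 2 h, then given CCL27 (1 μg/mL final) and incubated 48 h. Viability was read by MTT against solvent control. Mean ± SD, n = 3, two-tailed unpaired t test.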

Square brackets hold non-standard residues; d marks the D form. Peptide text beside a SMILES is read from it. * marks the point of attachment. X4 = CC[C@H](C)[C@@H](OC(=O)[C@H](Cc1ccccc1)N(C)C)C(=O)*; X1 = CC[C@H](C)[C@@H](OC(=O)/C=C/c1ccccc1)C(=O)*; X3 = CC[C@H](C)[C@@H](OC(=O)/C=C\c1ccccc1)C(=O)*; X5 = CC[C@H](C)[C@@H](OC(=O)C#Cc1ccccc1)C(=O)*; X2 = CC[C@H](C)[C@@H](OC(=O)CCc1ccccc1)C(=O)*; Hmp(2R,3S) = CC[C@H](C)[C@@H](O)C(=O)O; dNMeF = CN[C@H](Cc1ccccc1)C(=O)O; NMeL = CN[C@@H](CC(C)C)C(=O)O; dHiv = CC(C)[C@@H](O)C(=O)O

Sequence of Kallikrein 7 (KLK7) (P49862 30-253): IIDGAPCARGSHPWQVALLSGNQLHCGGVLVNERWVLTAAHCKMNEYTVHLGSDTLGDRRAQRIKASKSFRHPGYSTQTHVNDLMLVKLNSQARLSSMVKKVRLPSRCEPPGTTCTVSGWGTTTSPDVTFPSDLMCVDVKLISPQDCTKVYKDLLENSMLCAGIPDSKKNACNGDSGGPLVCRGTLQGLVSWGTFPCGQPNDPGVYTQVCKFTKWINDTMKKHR
Sequence of SSTR3 (P32745 whole entry): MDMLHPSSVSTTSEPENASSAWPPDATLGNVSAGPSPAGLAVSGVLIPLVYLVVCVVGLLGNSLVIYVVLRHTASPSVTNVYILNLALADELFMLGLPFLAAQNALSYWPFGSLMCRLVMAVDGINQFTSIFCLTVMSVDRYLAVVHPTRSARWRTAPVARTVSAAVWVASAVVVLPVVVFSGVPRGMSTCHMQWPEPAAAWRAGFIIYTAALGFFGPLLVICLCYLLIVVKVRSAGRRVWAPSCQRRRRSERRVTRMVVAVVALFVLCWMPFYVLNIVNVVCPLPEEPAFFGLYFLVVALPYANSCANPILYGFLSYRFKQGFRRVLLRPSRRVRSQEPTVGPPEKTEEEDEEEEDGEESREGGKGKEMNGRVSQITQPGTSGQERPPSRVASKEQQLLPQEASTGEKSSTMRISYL
Sequence of KLK7 (substrates desmoglein-2 and E-cadherin) (P49862 30-253): as the sequence (P49862 30-253) above

For `CC[C@H](C)[C@@H](OC(=O)CCc1ccccc1)C(=O)N1CCC[C@H]1C(=O)NCC(=O)N(C)[C@@H](CC(C)C)C(=O)N[C@@H](C)C(=O)N(C)[C@H](Cc1ccccc1)C(=O)N1CCC[C@H]1C(=O)OC` [Compound 6, dehydro-brintonamide D/E] (X2-PG[NMeL]A[dNMeF]P-OMe), the “IC50 antagonist SSTR3” value in [1] is “inactive”.

By IC50 is commonly meant the point on the concentration scale where inhibition reaches its midpoint. Lower therefore signals inhibition by little substance. Turning to `CC[C@H](C)[C@@H](OC(=O)/C=C/c1ccccc1)C(=O)N1CCC[C@H]1C(=O)NCC(=O)N(C)[C@@H](CC(C)C)C(=O)N[C@@H](C)C(=O)N(C)[C@H](Cc1ccccc1)C(=O)N1CCC[C@H]1C(=O)OC` [Compound 4, brintonamide D] (X1-PG[NMeL]A[dNMeF]P-OMe), the “cleavage of KLK7 downstream substrates desmoglein-2 and E-cadherin” value in [2] is reported as “partially inhibited”. Moreover, the Dsg-2 shedding result in data set [3] is reported as “unable to decrease Dsg-2 shedding”. In [4], the “migration of MDA-MB-468 cells” value is “inhibiting the migration”. The molecule further came in with an IC50 in data set [5] of approximately 20 µM. Also, the “IC50 antagonist CCR10” value in data set [6] is given as “submicromolar activity”. In addition, the cytotoxic effects result in [7] (up to 10 μM (Figure 6B)) is “no cytotoxic effects”. Besides, the “activity against the tested GPCR targets” value in data set [8] is reported as “active against all five tested GPCR targets”.

In general, Ki refers to the equilibrium dissociation constant of an inhibitor or competing ligand from its target. Ecallantide: the inhibition constant Ki in [9] was 0.025 nM.

Consider `CC[C@H](C)[C@@H](OC(=O)/C=C\c1ccccc1)C(=O)N1CCC[C@H]1C(=O)NCC(=O)N(C)[C@@H](CC(C)C)C(=O)N[C@@H](C)C(=O)N(C)[C@H](Cc1ccccc1)C(=O)N1CCC[C@H]1C(=O)OC` [Compound 5, brintonamide E] (X3-PG[NMeL]A[dNMeF]P-OMe), for which the “IC50 antagonist SSTR3” value in [1] was “inactive”.

With `COC(=O)[C@@H]1CCCN1C(=O)[C@@H](Cc1ccccc1)N(C)C(=O)[C@H](C)NC(=O)[C@H](CC(C)C)N(C)C(=O)CNC(=O)[C@@H]1CCCN1C(=O)[C@H](O)C(C)C` [Compound 2, brintonamide B] (H-[dHiv]PG[NMeL]A[dNMeF]P-OMe), the cytotoxicity result in data set [7] is recorded as “did not show any cytotoxicity”. The “activity against the tested GPCR targets” value in data set [8] is listed as “did not show any activity”.

In the case of `CC[C@H](C)[C@@H](O)C(=O)N1CCC[C@H]1C(=O)NCC(=O)N(C)[C@@H](CC(C)C)C(=O)N[C@@H](C)C(=O)N(C)[C@H](Cc1ccccc1)C(=O)N1CCC[C@H]1C(=O)OC` [Compound 1, brintonamide A] ({Hmp(2R,3S)}-PG[NMeL]A[dNMeF]P-OMe), the inhibition of migration result in data set [10] is “inactive”. The IC50 in [5] was approximately 20 µM. In addition, the cytotoxicity result in data set [7] was “did not show any cytotoxicity”. In addition, the “hits in GPCR profiling” value in [11] is “did not show any hits”. Further, the “activity against the tested GPCR targets” value in [8] is given as “did not show any activity”.

`CC[C@H](C)[C@@H](OC(=O)C#Cc1ccccc1)C(=O)N1CCC[C@H]1C(=O)NCC(=O)N(C)[C@@H](CC(C)C)C(=O)N[C@@H](C)C(=O)N(C)[C@H](Cc1ccccc1)C(=O)N1CCC[C@H]1C(=O)OC` [Compound 7, dihydro-brintonamide D/E] (X5-PG[NMeL]A[dNMeF]P-OMe): the “activity against the tested GPCR targets” value in [8] is recorded as “did not exhibit any activity”.

Consider `CC[C@H](C)[C@@H](OC(=O)[C@H](Cc1ccccc1)N(C)C)C(=O)N1CCC[C@H]1C(=O)NCC(=O)N(C)[C@@H](CC(C)C)C(=O)N[C@@H](C)C(=O)N(C)[C@H](Cc1ccccc1)C(=O)N1CCC[C@H]1C(=O)OC` [Compound 3, brintonamide C] (X4-PG[NMeL]A[dNMeF]P-OMe), for which, in data set [6], the “IC50 antagonist CCR10” value is “did not show any activity”. For the same molecule, the “IC50 antagonist OXTR” value in data set [12] is reported as “did not show any activity”.

B1: CCL27: C-C motif chemokine ligand 27, ligand of CCR10 (protein, UniProt Q9Y4X3 25-112, looked up)
C-C motif chemokine 27: FLLPPSTACCTQLYRKPLSDKLLRKVIQVELQEADGDCHLQAFVLHLAQRSICIHPQNPSLSQWFEHQERKLHGTLPKLNFGMLRKMG
Consider B1, for which the “cell proliferation in response to CCL27 stimulation” value in [13] is “increased in a dose-dependent manner”.

The values are drawn from article PMC7341966 (Journal of medicinal chemistry, 2018).
